Measured values from ChEMBL document CHEMBL5032505, “Design, Synthesis, and Activity Evaluation of Stereoconfigured Tartarate Derivatives as Potential Anti-inflammatory Agents In Vitro and In Vivo” (J Med Chem, 2021).
The source made the active and inactive calls. The calls are words filed in the database; no cut-off is given here.

Tests used:
[1] = Inhibition of soybean LOX using arachidonic acid as substrate incubated for 5 mins; set-up: species or system Glycine max
How it was run: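 Soybean lipoxygenase in assay buffer, compounds at 10⁻⁴–10⁻⁸ M from DMSO stocks, triplicate. Reaction started with arachidonic acid and shaken 5 min. Chromogen added, shaken 5 min more, absorbance read at 490 nm. Blanks were buffer + AA. % inhibition computed with chromogen extinction coefficient 9.47 mM⁻¹.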

[2] = target: T1, Prostaglandin G/H synthase 1 (Ovis aries, UniProt P05979); experiment: Inhibition of ovine COX-1 using arachidonic acid as substrate preincubated for 10 mins followed by substrate addition and measured after 2 mins by EIA
T1 sequence (P05979 whole entry): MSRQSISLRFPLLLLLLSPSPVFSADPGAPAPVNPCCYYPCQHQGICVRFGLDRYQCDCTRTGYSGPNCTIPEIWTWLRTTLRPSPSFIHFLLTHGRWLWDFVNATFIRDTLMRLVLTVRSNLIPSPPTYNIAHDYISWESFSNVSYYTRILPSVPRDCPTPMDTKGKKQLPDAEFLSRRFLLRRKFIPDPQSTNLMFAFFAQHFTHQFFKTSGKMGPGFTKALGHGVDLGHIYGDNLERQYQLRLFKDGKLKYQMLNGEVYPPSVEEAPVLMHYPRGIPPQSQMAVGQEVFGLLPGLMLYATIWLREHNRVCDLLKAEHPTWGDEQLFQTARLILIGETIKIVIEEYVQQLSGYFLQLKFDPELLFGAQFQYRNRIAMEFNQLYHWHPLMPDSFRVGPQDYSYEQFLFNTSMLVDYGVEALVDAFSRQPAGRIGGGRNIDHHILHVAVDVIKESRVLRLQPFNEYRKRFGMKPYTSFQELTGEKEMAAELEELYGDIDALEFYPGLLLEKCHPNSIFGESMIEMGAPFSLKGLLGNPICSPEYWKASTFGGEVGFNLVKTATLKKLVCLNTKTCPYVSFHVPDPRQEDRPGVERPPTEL
How it was run: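 COX-1 EIA run at 10⁻⁴–10⁻⁸ M in triplicate. Enzyme with heme in reaction buffer plus inhibitor, incubated 10 min at 37 °C. Boiled (3 min) enzyme served as background. Prostaglandin output quantified to give IC50.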

Mus musculus [3] = experiment: Analgesic activity in Swiss albino mouse assessed as inhibition of acetic acid-induced writhing at 5 mg/kg, ip administered 30 mins prior to acetic acid challenge and measured after 30 mins relative to control; assay type: functional
How it was run: (§1)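 Mice pretreated i.p. with indomethacin (10 mg/kg) or test compound (5 mg/kg) 30 min before 0.6% v/v acetic acid injection. Control group also received acetic acid. Animals placed in a transparent box and abdominal writhings counted for 30 min. Six animals per group, one-way ANOVA with Tukey's test, mean ± SEM.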

[4] = target: Prostaglandin G/H synthase 1 (Homo sapiens) (UniProt P23219); experiment: Inhibition of COX1 in human whole blood assessed as reduction in calcium ionophore-stimulated TXB2 production by ELISA; assay type: tissue-based
Mus musculus [5] = experiment: Analgesic activity in Swiss albino mouse assessed as inhibition of acetic acid-induced writhing at 10 mg/kg, ip administered 30 mins prior to acetic acid challenge and measured after 30 mins relative to control; assay type: functional; set-up: scale not given: the % may be the effect or the level left; conditions: time 60 min, 1 h; how it was run: as §1
Mus musculus [6] = experiment: Antiinflammatory activity in Swiss albino mouse model of carrageenan-induced paw edema assessed as reduction in paw thickness at 10 mg/kg, administered 30 mins prior to carrageenan challenge and measured upto 360 mins; assay type: functional; set-up: scale not given: the % may be the effect or the level left; conditions: time 390 min, 6.5 h
How it was run: (§2)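 100 μL freshly prepared 1% carrageenan injected into the subplantar hind paw, with indomethacin (10 mg/kg) or test compound given 30 min before. Dose–response arm used 0.5, 2.5, 5, 10, 20 mg/kg. Six animals per group. Paw thickness (mm) read at 15, 30, 60, 120, 180, 240, 300, 360 min. Result expressed as % decrease versus control.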

Mus musculus [7] = experiment: Antiinflammatory activity in Swiss albino mouse model of carrageenan-induced paw edema assessed as reduction in paw thickness at 5 mg/kg, administered 30 mins prior to carrageenan challenge and measured upto 360 mins relative to control; assay type: functional; set-up: scale not given: the % may be the effect or the level left; conditions: time 390 min, 6.5 h; how it was run: as §2

Chain of Prostaglandin G/H synthase 1 (Homo sapiens) (P23219 whole entry): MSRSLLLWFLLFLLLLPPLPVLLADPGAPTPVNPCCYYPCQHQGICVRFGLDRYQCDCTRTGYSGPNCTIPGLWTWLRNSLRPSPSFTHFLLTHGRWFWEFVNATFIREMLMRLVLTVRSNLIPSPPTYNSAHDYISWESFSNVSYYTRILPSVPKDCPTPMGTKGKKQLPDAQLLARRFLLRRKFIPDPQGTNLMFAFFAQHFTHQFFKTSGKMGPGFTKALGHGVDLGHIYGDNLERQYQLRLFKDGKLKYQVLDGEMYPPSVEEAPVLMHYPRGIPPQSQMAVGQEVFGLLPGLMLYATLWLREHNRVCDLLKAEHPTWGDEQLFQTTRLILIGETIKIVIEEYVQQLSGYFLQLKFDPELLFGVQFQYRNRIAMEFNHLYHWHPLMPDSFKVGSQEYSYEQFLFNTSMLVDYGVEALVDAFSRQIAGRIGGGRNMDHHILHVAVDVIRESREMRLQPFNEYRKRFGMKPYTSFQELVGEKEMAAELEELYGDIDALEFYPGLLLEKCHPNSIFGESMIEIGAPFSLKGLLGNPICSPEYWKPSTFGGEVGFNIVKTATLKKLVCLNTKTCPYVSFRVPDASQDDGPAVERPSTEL

CCOC(=O)[C@H](O)[C@@H](OCc1cnnn1[C@@H](Cc1ccccc1)C(=O)OC)C(=O)OCC gave an IC50 [1] of 8 µM and an IC50 [2] of 55 µM.

COc1ccc(-n2nc(CCC(=O)N(C)O)cc2-c2ccc(Cl)cc2)cc1 [TEPOXALIN] gave an IC50 [1] of 0.15 µM.

Molecule COC(=O)[C@H](CO)n1nncc1COc1ccc2ccccc2c1-c1c(OCc2cnnn2[C@@H](CO)C(=O)OC)ccc2ccccc12 has an IC50 [1] of 6 µM and an IC50 [2] of 86 µM.

With CCOC(=O)[C@H](OCc1cnnn1[C@@H](CO)C(=O)OC)[C@@H](OCc1cnnn1[C@@H](CO)C(=O)OC)C(=O)OCC the IC50 [1] was 1.3 µM, the IC50 [2] was 54 µM and the Activity (Mus musculus [3]; time 60.0 min) was “Active”.

CCOC(=O)[C@H](OCc1cnnn1[C@H](Cc1ccc(O)cc1)C(=O)OC)[C@@H](OCc1cnnn1[C@@H](Cc1ccc(O)cc1)C(=O)OC)C(=O)OCC showed an IC50 [1] of 0.14 µM and an IC50 [2] greater than 10 µM.

Work on CCOC(=O)Cn1nncc1CO[C@@H](C(=O)OCC)[C@@H](O)C(=O)OCC yielded an IC50 [1] of 6 µM and an IC50 [2] of 95 µM.

For COC(=O)[C@H](Cc1ccc(O)cc1)n1nncc1COc1ccc2ccccc2c1-c1c(OCc2cnnn2[C@@H](Cc2ccc(O)cc2)C(=O)OC)ccc2ccccc12, the IC50 [1] was 0.6 µM, the IC50 [2] was greater than 10 µM and the Activity (Mus musculus [3]; time 60.0 min) was “inactive”.

Work on COc1ccc2c(c1)c(CC(=O)O)c(C)n2C(=O)c1ccc(Cl)cc1 [INDOMETHACIN] yielded an Activity [4] of 0.9 ng/mL, an Activity (Mus musculus [5]) of 55% and an Activity (Mus musculus [6]) of 30%.

COC(=O)[C@H](Cc1ccccc1)n1nncc1COc1ccc2ccccc2c1-c1c(OCc2cnnn2[C@@H](Cc2ccccc2)C(=O)OC)ccc2ccccc12 showed an IC50 [1] of 3 µM and an IC50 [2] of 150 µM.

Work on CCOC(=O)[C@H](O)[C@@H](OCc1cnnn1[C@@H](Cc1ccc(O)cc1)C(=O)OC)C(=O)OCC yielded an IC50 [1] of 12 µM and an IC50 [2] of 80 µM.

Molecule CCOC(=O)[C@H](OCc1cnnn1[C@@H](Cc1ccccc1)C(=O)OC)[C@@H](OCc1cnnn1[C@@H](Cc1ccccc1)C(=O)OC)C(=O)OCC has an IC50 [1] of 0.09 µM and an IC50 [2] of 90 µM.

With CC1(C)Cc2c(-c3ccccc3)c(-c3ccc(Cl)cc3)c(CC(=O)O)n2C1 [LICOFELONE] the IC50 [1] was 0.18 µM and the IC50 [2] was 0.21 µM.

In the case of CCOC(=O)[C@H](OCc1cnnn1[C@@H](Cc1ccc(O)cc1)C(=O)OC)[C@@H](OCc1cnnn1[C@@H](Cc1ccc(O)cc1)C(=O)OC)C(=O)OCC, the IC50 [1] is reported as 0.15 µM, the IC50 [2] is reported as greater than 10 µM and the Activity (Mus musculus [3]; time 60.0 min) is reported as “inactive”.

For CCOC(=O)[C@H](O)[C@@H](OCc1cnnn1[C@@H](CO)C(=O)OC)C(=O)OCC, the IC50 [1] was 14 µM and the IC50 [2] was 110 µM.

In the case of O=C(O)[C@H](OCc1cnnn1[C@@H](Cc1ccccc1)C(=O)O)[C@@H](OCc1cnnn1[C@@H](Cc1ccccc1)C(=O)O)C(=O)O, the IC50 [1] is reported as 0.5 µM and the Activity (Mus musculus [3]; time 60.0 min) is reported as “inactive”.

Molecule COC(=O)[C@H](Cc1c[nH]c2ccccc12)n1nncc1COc1ccc2ccccc2c1-c1c(OCc2cnnn2[C@@H](Cc2c[nH]c3ccccc23)C(=O)OC)ccc2ccccc12 has an IC50 [1] of 1 µM and an IC50 [2] of 90 µM.

In the case of CCOC(=O)[C@H](OCc1cnnn1[C@@H](Cc1c[nH]c2ccccc12)C(=O)OC)[C@@H](OCc1cnnn1[C@@H](Cc1c[nH]c2ccccc12)C(=O)OC)C(=O)OCC, the IC50 [1] is reported as 0.45 µM, the IC50 [2] is reported as greater than 10 µM and the Activity (Mus musculus [3]; time 60.0 min) is reported as “inactive”.

In the case of CCOC(=O)Cn1nncc1COc1ccc2ccccc2c1-c1c(OCc2cnnn2CC(=O)OCC)ccc2ccccc12, the IC50 [1] is reported as 11 µM and the IC50 [2] is reported as 70 µM.

Work on CC(c1cc2ccccc2s1)N(O)C(N)=O (configuration not stated) [ZILEUTON] yielded an IC50 [1] of 0.3 µM.

O=C1NC(=O)C(=Cc2cn(C[C@H](O)COc3cc(O)c4c(=O)cc(-c5ccccc5)oc4c3)c3ccccc23)C(=O)N1 showed an IC50 [1] of 0.0015 µM and an IC50 [2] of 0.34 µM.

In the case of CCOC(=O)Cn1nncc1CO[C@@H](C(=O)OCC)[C@@H](OCc1cnnn1CC(=O)OCC)C(=O)OCC, the IC50 [1] is reported as 0.3 µM, the IC50 [2] is reported as 60 µM and the Activity (Mus musculus [3]; time 60.0 min) is reported as “Active”.

COc1cc(-c2cc(C(=O)CCCOc3ccc4ccc(=O)oc4c3)nn2-c2ccccc2)cc(OC)c1OC showed an IC50 [1] of 0.87 µM and an IC50 [2] of 53.1 µM.

Molecule Cc1ccc(S(=O)(=O)n2cc(C(=O)C(=O)N[C@H](C(=O)NCC(=O)O)c3c[nH]c4ccccc34)c3ccccc32)cc1 has an IC50 [1] of 0.08 µM and an IC50 [2] of 12.9 µM.

Cc1ccc(-c2cc(C(F)(F)F)nn2-c2ccc(S(N)(=O)=O)cc2)cc1 [CELECOXIB] showed an Activity (Mus musculus [3]; time 60 min, 1 h) of 62% and an Activity (Mus musculus [7]) of 33%.
